Drawing on PMC4704638 (Brazilian Journal of Microbiology, 2015), this text covers Km for 3 compounds.

As usually defined, the Km is the concentration of substrate that gives half-maximal velocity.

For this experiment, the system named is Streptomyces canarius L-glutaminase. As to the kind of experiment: ammonia release, Lineweaver-Burk plot. The class given is biochemical. The following applies: read-out: Km (mmol ^-1); 10-100 mM substrate. In outline:
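Purified enzyme (ammonium sulphate 50-80% cut, dialysis, DEAE-cellulose; 132.2 U/mg protein) in potassium phosphate buffer pH 8 with L-glutamine, L-asparagine or L-aspartic acid, each separately at 10-100 mM, under standard assay conditions. Deaminating activity read as liberated NH3, expressed as µmol per min per mg protein. Km and Vmax from Lineweaver-Burk fit of 1/S versus 1/activity.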

Molecules are shown by their SMILES.

Consider `NC(=O)C[C@H](N)C(=O)O` [L-asparagine], for which the Km was found to be 137 µM.

As to `N[C@@H](CC(=O)O)C(=O)O` [L-aspartic acid], the Michaelis-Menten constant (Km) was 5380 µM. For `NC(=O)CC[C@H](N)C(=O)O` [L-glutamine], the Michaelis-Menten constant (Km) was determined as 129 µM.
